# Only some compounds are listed: those with a hit (about 3.8% of all), similar ones and a draw of the others.
# KCNQ1 inh: blocks the human KCNQ1 potassium channel; actives 1.3% (n = 310,000); AID 2642; B-score at 10 µM; CHO-K1 KCNQ1, FluxOR thallium flux fluorescence; active compounds read high; P51787;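 active = compounds whose thallium flux B-score, printed positive for inhibition, exceeds three library SD while starting fluorescence stays within three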;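 also: channel opened by potassium depolarization with thallium stimulus after 20 min compound exposure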
# KCNK3 inh: human KCNK3 channel inhibition, primary screen; B-score at 10 µM; actives 0.84% (n = 340,000); O14649; CHO-KCNK3 thallium flux, FluxOR fluorescence; active compounds read low;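 active = B-score under library mean minus 4 SD, starting fluorescence ratio at most library mean plus 5 SD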;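 also: more negative B-score means stronger inhibition of thallium flux through KCNK3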
# Target sequence (O14649 whole entry, looked up): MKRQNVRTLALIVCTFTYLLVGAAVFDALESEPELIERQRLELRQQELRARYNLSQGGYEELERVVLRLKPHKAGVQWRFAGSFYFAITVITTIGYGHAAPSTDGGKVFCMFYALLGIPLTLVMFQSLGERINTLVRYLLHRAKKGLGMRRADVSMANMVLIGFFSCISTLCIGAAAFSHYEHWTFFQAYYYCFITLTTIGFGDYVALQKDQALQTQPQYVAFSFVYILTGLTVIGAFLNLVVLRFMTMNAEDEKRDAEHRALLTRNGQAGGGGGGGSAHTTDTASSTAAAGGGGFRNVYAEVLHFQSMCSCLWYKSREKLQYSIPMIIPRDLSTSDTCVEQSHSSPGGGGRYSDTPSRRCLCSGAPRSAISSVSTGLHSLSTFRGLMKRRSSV
# hERG rescue: shields human hERG channel from block by proarrhythmic agents; activation (rescue from dofetilide block), less the hit threshold, % at 10 µM; Q12809; AID 1511; CHO-hERG, FluxOR thallium flux, dofetilide IC70 present; actives 0.51% (n = 310,000);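 active = activation above the mean of controls blocked by dofetilide plus 5 SD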;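 also: thallium influx through hERG after potassium depolarization seen as dye fluorescence rise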
# Kir21 inh: Kir2.1 (mouse) channel inhibition; actives 0.85% (n = 310,000); B-score at 10 µM; HEK293-Kir2.1, FluxOR thallium flux fluorescence; active compounds read low;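 active = fluorescence ratio B-score at or below minus 3 SD of library scores, with starting-brightness B-score within 2 SD, cut at about -4.2 in these data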;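 also: channel flux triggered by added potassium and thallium sulfate stimulus; B-score of peak minus minimum fluorescence over baseline after thallium stimulus; more negative B-score means stronger Kir2.1 block with less thallium influx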
# KCNK9 block: blocks the human KCNK9 two-pore domain potassium channel; Q9NPC2; B-score at 10 µM; AID 488922; actives 1.2% (n = 310,000); HEK293 KCNK9, FluxOR thallium flux fluorescence; active compounds read low;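 active = ratio B-score over 3 SD below the library mean, with starting fluorescence within 5 SD of its mean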;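 also: negative B-score means less thallium flux so channel inhibition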
# KCNQ1 pot: potentiates or activates the human KCNQ1 potassium channel; B-score at 10 µM; actives 0.35% (n = 310,000); CHO-K1 KCNQ1, thallium flux FluxOR fluorescence; active compounds read high; P51787;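 active = fluorescence ratio B-score, a plate-corrected score, at least three library SD, with initial intensity B-score within 5 SD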
#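 Schedule – 37 °C overnight plating, 90-min dark dye load, 20-min compound pretreatment · System – stable KCNQ1 CHO-K1 line · Probe or stimulus – thallium- and potassium-containing depolarizing buffer · Measured by – kinetic FluxOR fluorescence, 10 s baseline plus 110 s post-stimulus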
# KCNK9 inh conf: confirmation of human KCNK9 potassium channel inhibitors. shares compounds with KCNK9 block. HEK293 KCNK9 cells, FluxOR thallium flux fluorescence. inhibition, % at 10 µM. actives 43% (n = 4,900). AID 492992;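 active = thallium signal inhibited by more than 5 SD of the compound-free buffer control wells, on both duplicate plates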;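 also: 0% = assay buffer control wells without compound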
# Kir2-1 spec: selectivity of KCNK9 modulators against mouse Kir2.1; inhibition, % at 10 µM; shares compounds with KCNK9 block; AID 492993; actives 4% (n = 4,900); Kir2.1 cells, FluxOR thallium flux fluorescence;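 active = thallium signal drop more than 5 SD beyond the mean of the no-compound control wells, seen in both duplicate plates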;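 also: signal is fluorescence rise after thallium addition divided by baseline fluorescence; plate controls were assay buffer only for no effect and full block by chlorpromazine control for full effect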
# HEK293 Tl ctr: non-induced cell nonspecific activity of KCNK9 modulators | actives 40% (n = 4,900) | non-induced KCNK9-HEK293, FluxOR thallium flux | inhibition, % at 10 µM | shares compounds with KCNK9 block;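 active = thallium signal drop beyond 5 SD of the untreated control mean, on both duplicate plates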;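 also: plate controls were buffer only IC0 wells for no effect and SID17386958 at its maximal inhibitory level for full effect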
# KCNK3 confirm: human KCNK3 channel inhibition, confirmation assay; shares compounds with KCNK3 inh; actives 99% (n = 2,400); ratio percent of control, % at 10 µM; AID 651638; CHO-KCNK3 thallium flux, FluxOR fluorescence; 0% buffer, 100% carvedilol maximal block;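 active = ratio percent of control, averaged over triplicates, above buffer control mean plus 5 SD, cut at about 64% in these data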;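 also: ratio is the fluorescence rise from min to max over baseline after thallium stimulus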
# KCNK3 noninduced: counter-screen for KCNK3 inhibitors: effect in non-induced cells; non-induced KCNK3 parental cells, FluxOR thallium flux; active compounds read low; thallium flux ratio (lower = more inhibition) at 10 µM; actives 40% (n = 2,400); shares compounds with KCNK3 inh;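 active = thallium flux ratio, averaged over three wells, more than 5 SD below the buffer control mean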;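 also: host cells are CHO cells without KCNK3 induction; ratio is peak minus trough fluorescence over baseline then normalized to buffer controls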
# * marks the source's active call; other numbers are inactive results; i = inactive; x = not tested or not shown.
SMILES,KCNQ1 inh,KCNK3 inh,hERG rescue,Kir21 inh,KCNK9 block,KCNQ1 pot,KCNK3 confirm,KCNK3 noninduced,others
Cc1cc(C)cc(-n2c(C)cc(/C=N/NC(=O)CSc3ncccn3)c2C)c1,i,-11.4*,-11.7,-2.61,-13.7*,i,93.7*,i,KCNK9 inh conf=59.5%*;Kir2-1 spec=i;HEK293 Tl ctr=32.5%*
CCN(C(=O)CSc1nc2n[nH]c(C)c2c(=N)n1-c1ccc(Cl)c(C)c1)c1cccc(C)c1,i,-12*,-7.6,0.27,-21.2*,i,96.7*,0.13*,KCNK9 inh conf=68.5%*;Kir2-1 spec=i;HEK293 Tl ctr=40.0%*
CCCC(=O)NC(=S)Nc1ccccc1N1CCOCC1,i,i,0.3,-0.13,i,i,x,x,
COc1c(C)cc(Br)cc1C(=O)NC(=S)Nc1ccc(Cl)c(C(=O)O)c1,i,i,-4.8,0.63,i,i,x,x,KCNK9 inh conf=i;Kir2-1 spec=i;HEK293 Tl ctr=i
O=C(Nc1ccc2nc(-c3ccco3)[nH]c2c1)c1ccco1,i,-8.94*,-15.1,-0.34,i,i,139.7*,i,
COc1ccc(CCNC(=O)c2cc(-c3ccccc3)c(N3CCOCC3)s2)c(OC)c1OC,i,i,-7.7,-0.63,i,i,x,x,KCNK9 inh conf=i;Kir2-1 spec=i;HEK293 Tl ctr=i
CCOc1ccc(/C=N/NC(=O)c2ccccc2C)cc1CN1CC2CC(C1)c1cccc(=O)n1C2 (centres undefined),x,i,x,x,x,x,x,x,
Cc1cc(C)cc(C(=O)NC(=S)Nc2ccc(Cc3ccncc3)cc2)c1,i,-9.98*,-10.4,-3,i,i,98.0*,i,KCNK9 inh conf=i;Kir2-1 spec=i;HEK293 Tl ctr=i
CCOC(=O)c1c(NC(=O)CSc2nnc(C)s2)sc2c1CCCCC2,i,-9.75*,-1.3,0.1,-9.4*,i,121.0*,0.159*,KCNK9 inh conf=37.0%*;Kir2-1 spec=i;HEK293 Tl ctr=47.5%*
Cc1cc(C)c2cc(CN(CC3CCCO3)C(=S)NCc3ccco3)c(=O)[nH]c2c1 (centres undefined),i,-9.78*,-11.1,1.18,-9.46*,i,112.7*,i,KCNK9 inh conf=29.0%*;Kir2-1 spec=i;HEK293 Tl ctr=33.0%*
O=C(Nc1ccc(N2CCOCC2)cc1)c1ccc(Br)o1,i,i,-7.8,0.86,i,i,x,x,
CCOc1ccccc1NC(=O)C(OC(=O)c1ccc(NC(=O)CC#N)cc1)c1ccccc1 (centres undefined),8*,-10.2*,-26.2,1.86,i,i,124.7*,0.134*,
COc1ccccc1C(c1nnnn1Cc1ccco1)N1CCN(c2cccc(C)c2C)CC1 (centres undefined),i,-11.4*,-7.7,-0.94,-14.3*,i,130.3*,0.137*,KCNK9 inh conf=43.0%*;Kir2-1 spec=i;HEK293 Tl ctr=37.5%*
CCCCCOC(=O)c1ccc(NC(=O)c2ccco2)cc1,i,i,-7.4,0.1,-12*,i,123.0*,0.149*,KCNK9 inh conf=49.0%*;Kir2-1 spec=i;HEK293 Tl ctr=i
CCOC(=O)/C(=N/Nc1ccccc1OC)N1CCCc2ccccc21,i,i,1.5,1.4,i,i,x,x,KCNK9 inh conf=i;Kir2-1 spec=i;HEK293 Tl ctr=i
Cc1ccc(NC(=O)CN(c2ccc(Cl)cc2)S(=O)(=O)c2cc([N+](=O)[O-])ccc2Cl)c(C)c1,i,-14.9*,-7.1,-1.71,-13.6*,i,115.3*,i,KCNK9 inh conf=62.5%*;Kir2-1 spec=i;HEK293 Tl ctr=36.5%*
CCCCn1c(N)c(N(CCC(C)C)C(=O)c2ccc([N+](=O)[O-])s2)c(=O)[nH]c1=O,i,i,-16.6,-0.03,i,i,x,x,
C/C(=N\Nc1cc(C)nc(-c2ccccc2)n1)c1cccc([N+](=O)[O-])c1,i,-9.71*,-5.4,-0.05,-10.9*,i,103.0*,i,KCNK9 inh conf=50.0%*;Kir2-1 spec=i;HEK293 Tl ctr=32.0%*
CCOC(=O)c1ccc(N2C(=O)C(O)=C(C(C)=O)C2c2ccc([N+](=O)[O-])cc2)cc1 (centres undefined),i,i,-7.9,0.67,i,i,x,x,
CCOc1ccc(N(CC(=O)NCc2ccc(F)cc2)C(=O)c2ccco2)cc1,i,i,-6.5,-0.87,i,i,x,x,
CC1(C)CC(=O)CC2(C1)NCC(c1ccccc1)c1c2[nH]c2ccccc12 (centres undefined),i,-9.35*,-4.4,-0.73,-15*,i,99.3*,i,KCNK9 inh conf=64.5%*;Kir2-1 spec=i;HEK293 Tl ctr=34.0%*
CC(C)Oc1ccccc1C1Nc2ccccc2C(=O)N1c1ccc2c(c1)OCCO2 (centres undefined),i,-10.1*,-3.5,-0.87,-13.3*,i,100.3*,0.157*,KCNK9 inh conf=67.0%*;Kir2-1 spec=i;HEK293 Tl ctr=27.5%*
COc1ccc(C/C(N)=N/OC(=O)COc2ccccc2C)cc1,i,i,-5.9,0.6,i,i,x,x,
O=C(CNC1CCCCCC1)Nc1ccc(N2CCCC2)cc1,i,x,-10.9,-0.31,i,i,x,x,
C=CCc1cc(C)ccc1OCCCC(C(=O)OCC)C(=O)OCC,i,-11.8*,-8.6,-1.24,i,i,101.0*,i,
SMILES,KCNQ1 inh,KCNK3 inh,hERG rescue,Kir21 inh,KCNK9 block,KCNQ1 pot,KCNK3 confirm,KCNK3 noninduced,others
CCc1ccc(-c2cc(C)no2)cc1S(=O)(=O)N1CCOc2ccc(C)cc21,i,-10.6*,-8.2,0.43,-8.93*,i,124.7*,0.155*,KCNK9 inh conf=47.5%*;Kir2-1 spec=i;HEK293 Tl ctr=33.0%*
O=C(O)CN1C(=O)/C(=C\c2ccccc2OCc2ccc(Cl)cc2)SC1=S,i,i,-9.5,0.8,i,i,x,x,KCNK9 inh conf=i;Kir2-1 spec=i;HEK293 Tl ctr=i
CCc1ccc(-c2cc(C)no2)cc1S(=O)(=O)N1CCC(C)CC1,i,-10*,-10.7,0.13,-9.34*,i,101.7*,i,KCNK9 inh conf=i;Kir2-1 spec=i;HEK293 Tl ctr=46.5%*
COC(=O)CSc1nnc(-c2ccccc2OC)o1,i,i,-3.6,0.78,i,i,x,x,
CN(C)CCCN(C(=O)CCc1ccccc1)c1nc2c(F)cccc2s1,i,i,-12.9,-2.05,i,i,x,x,
O=C(N1CCCC1)C12CC3CCC(CC(C3)C1)C2,i,-11.7*,-10.9,0.76,i,i,85.7*,i,
N#Cc1nc(Cc2ccccc2)oc1N1CCC(Cc2ccccc2)CC1,i,i,-7.2,0.99,i,i,x,x,KCNK9 inh conf=i;Kir2-1 spec=i;HEK293 Tl ctr=i
COc1ccc(/C(C#N)=C/c2c(-c3ccc(Cl)cc3)nc3c(C)cccn23)cc1,i,-10.2*,-11.2,0.04,-11.4*,i,100.7*,0.146*,KCNK9 inh conf=42.0%*;Kir2-1 spec=i;HEK293 Tl ctr=29.0%*
Cc1cccc(OCC(=O)NC(C)C(=O)N/N=C/c2c(OCc3ccccc3)ccc3ccccc23)c1 (centres undefined),i,-9.43*,-10.9,-0.21,-15.8*,i,105.3*,i,KCNK9 inh conf=65.5%*;Kir2-1 spec=i;HEK293 Tl ctr=47.5%*
CCc1c(C)sc2nc3c(C(=O)N4CCOCC4)cc(C(=O)c4cc(F)ccc4O)cn3c(=O)c12,i,-8.84*,-6.5,-2.16,-12.6*,i,95.7*,i,KCNK9 inh conf=i;Kir2-1 spec=i;HEK293 Tl ctr=23.5%*
